Published values of several laboratories.
Each line is one published result; the experiments were not run side by side.
Sample: plasma

Compound | test system | conditions | measurement | value
N#Cc1ccc(Nc2nc(N)cc(Oc3c(F)cc(-c4ccc(C#N)cc4)cc3F)n2)cc1 | Sprague-Dawley rat | intravenous, 1 mg/kg | clearance | 54.6 mL/min/kg
CC[C@H](C)[C@H](NC(=O)[C@H](Cc1ccccc1)NC(=O)[C@H](CCC(=O)O)NC(=O)[C@H](CCCNC(=N)N)NC(=O)[C@H](C)NC(=O)[C@H](C)NC(=O)[C@H](CCC(N)=O)NC(=O)[C@H](CCC(=O)O)NC(=O)[C@H](CCC(=O)O)NC(=O)[C@H](CC(C)C)NC(=O)[C@H](Cc1ccc(O)cc1)NC(=O)[C@H](CO)NC(=O)[C@H](CO)NC(=O)[C@@H](NC(=O)[C@H](CC(=O)O)NC(=O)[C@H](CO)NC(=O)[C@@H](NC(=O)[C@H](Cc1ccccc1)NC(=O)[C@@H](NC(=O)CNC(=O)[C@H](CCC(=O)O)NC(=O)[C@H](C)NC(=O)CCc1c[nH]cn1)[C@@H](C)O)[C@@H](C)O)C(C)C)C(=O)N[C@@H](C)C(=O)N[C@@H](Cc1c[nH]c2ccccc12)C(=O)N[C@@H](CC(C)C)C(=O)N[C@H](C(=O)N[C@@H](CCCNC(=N)N)C(=O)NCC(=O)N[C@@H](CCCNC(=N)N)C(=O)N[C@@H](CCCCNC(=O)COCCOCCNC(=O)COCCOCCNC(=O)CC[C@H](NC(=O)CCCCCCCCCCCCCCCCC(=O)O)C(=O)O)C(=O)O)C(C)C | rat | subcutaneous, 20 nmol/kg | CL/F | 0.145 mL/min/kg
COc1ccc(C(C)=O)c(O)c1 | male Sprague-Dawley rat | oral, 100 mg/kg | CL/F | 44.2 mL/min/kg
Cc1c(-c2ccccc2)cccc1N1C(=O)c2cc(CN[C@H](C(=O)O)C(C)O)c(OCc3cccc(C#N)c3)cc2C1=O (stereo partly drawn) | Sprague-Dawley rat | intravenous, 5 mg/kg | clearance | 5.66 mL/min/kg
Cl.Clc1ccc2c(c1)nc(N1CCNCC1)n2Cc1ccccc1 | rat | intravenous, 1 mg/kg | clearance | 144 mL/min/kg
O=C(c1cc(Cc2n[nH]c(=O)c3ccccc23)ccc1F)N1CCN(C(=O)C2CC2)CC1 | female Sprague-Dawley rat | intravenous | clearance | 2.22 mL/min
COc1ccc2c(Cc3ccccc3F)c3[n+](cc2c1OC)CCc1cc2c(cc1-3)OCO2.[Br-] | rat | intravenous, 5 mg/kg | clearance | 672 mL/min/kg
O=C(Nc1cc(F)c(F)c(F)c1)c1ccc(F)c(S(=O)(=O)NCc2cccc(B(O)O)c2)c1 | male Sprague-Dawley rat | intravenous, 2 mg/kg | clearance | 137 mL/min/kg
Oc1c(Br)cc(Cl)c2cccnc12 | Sprague-Dawley rat | intravenous, 2 mg/kg | clearance | 27.8 mL/min/kg
